Measurements as given in ChEMBL document CHEMBL1155343, “Discovery of N-(3-(morpholinomethyl)-phenyl)-amides as potent and selective CB2 agonists” (Bioorg Med Chem Lett, 2009).
Entries after “also recorded” stand apart in the source; their conditions may differ. Calls of active or inactive are those of the source.

Columns and labels:
Cannabinoid receptor 1 = Cannabinoid receptor 1 (Homo sapiens, UniProt P21554); assay: Displacement of [3H]CP-55940 from human CB1 receptor expressed in CHO cells; format: cell-based
Sequence of Cannabinoid receptor 1 (P21554 whole entry): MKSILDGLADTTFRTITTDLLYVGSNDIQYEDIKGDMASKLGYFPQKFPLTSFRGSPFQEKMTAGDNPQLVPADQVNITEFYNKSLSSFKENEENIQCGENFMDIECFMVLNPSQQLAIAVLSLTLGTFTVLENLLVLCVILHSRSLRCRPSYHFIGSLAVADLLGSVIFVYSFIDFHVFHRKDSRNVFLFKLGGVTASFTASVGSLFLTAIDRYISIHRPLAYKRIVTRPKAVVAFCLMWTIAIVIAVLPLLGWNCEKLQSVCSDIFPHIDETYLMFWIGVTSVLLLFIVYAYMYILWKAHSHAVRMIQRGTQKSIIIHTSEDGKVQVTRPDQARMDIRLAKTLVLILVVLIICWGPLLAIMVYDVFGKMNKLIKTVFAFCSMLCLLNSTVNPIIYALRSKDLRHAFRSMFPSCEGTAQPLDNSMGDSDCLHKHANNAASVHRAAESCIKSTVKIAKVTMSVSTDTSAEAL
Outline: (§1)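 Ki values are geometric means of at least three separate determinations. Selectivity is expressed as the ratio of the CB1 Ki to the CB2 Ki.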

Cannabinoid receptor 2 [1] = biological target: T1, Cannabinoid receptor 2 (Homo sapiens, UniProt P34972); assay: Displacement of [3H]CP-55940 from human CB2 receptor expressed in CHO cells; format: cell-based; outline: as §1
T1 sequence (P34972 whole entry): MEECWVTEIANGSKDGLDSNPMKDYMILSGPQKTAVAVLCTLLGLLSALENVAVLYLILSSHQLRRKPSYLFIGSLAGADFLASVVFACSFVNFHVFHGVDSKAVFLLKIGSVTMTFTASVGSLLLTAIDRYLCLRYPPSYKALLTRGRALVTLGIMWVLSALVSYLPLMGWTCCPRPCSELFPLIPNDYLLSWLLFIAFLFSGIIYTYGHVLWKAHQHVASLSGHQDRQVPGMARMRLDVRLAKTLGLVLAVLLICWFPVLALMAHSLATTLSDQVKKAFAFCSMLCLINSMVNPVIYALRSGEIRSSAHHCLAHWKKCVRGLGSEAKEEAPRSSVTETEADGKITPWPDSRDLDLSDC

Cannabinoid receptor 2 [2] = biological target: T1, Cannabinoid receptor 2; assay: Agonist activity at human CB2 receptor expressed in CHO cells by [35S]GTPgammaS binding assay; format: functional, cell-based
Outline: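 [35S]GTPγS binding with membranes from transfected CHO cells expressing CB2. EC50 values are geometric means of at least three separate determinations.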

Homo sapiens = species: Homo sapiens; assay: Selectivity ratio, Ki for human CB1 receptor to Ki for human CB2 receptor; outline: as §1
[3] = Metabolic stability in rat liver microsomes after 30 mins; format: ADME, Microsome; conditions: read-out: Stability
Outline: (§2)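 Compounds incubated with liver microsomes for 30 min. Read-out is percent of parent compound remaining.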

[4] = Metabolic stability in human liver microsomes after 30 mins; format: ADME, Microsome; conditions: read-out: Stability; outline: as §2
Mus musculus [5] = assay: Antiallodynic activity in mouse hind paw incision model of post-operative pain assessed as hind paw withdrawal threshold at 10 mg/kg, ip; format: functional, organism-based; parameters: dose 10 mg/kg
Mus musculus [6] = assay: Antiallodynic activity in mouse hind paw incision model of post-operative pain assessed as hind paw withdrawal threshold at 3 mg/kg, ip; format: functional, organism-based; parameters: dose 3 mg/kg
Mus musculus [7] = assay: Antiallodynic activity in po dosed mouse hind paw incision model of post-operative pain assessed as hind paw withdrawal threshold; format: functional, organism-based
Mus musculus [8] = assay: Toxicity in mouse hind paw incision model assessed as behavioral effects at 10 mg/kg, ip; format: organism-based; parameters: dose 10 mg/kg, route intraperitoneal; conditions: in vivo
Mus musculus [9] = assay: Toxicity in mouse hind paw incision model assessed as behavioral effects at 3 mg/kg, ip; format: organism-based; parameters: dose 3 mg/kg, route intraperitoneal; conditions: in vivo

SMILES | Ki (Cannabinoid receptor 1) | Ki (Cannabinoid receptor 2 [1]) | EC50 (Cannabinoid receptor 2 [2]) | Ratio Ki (Homo sapiens) | remaining at 0.5 h [3] | remaining at 0.5 h [4] | Activity (Mus musculus [5]) | Activity (Mus musculus [6]) | Activity (Mus musculus [7]) | Activity (Mus musculus [8]) | Activity (Mus musculus [9]) | Activity (Cannabinoid receptor 1)
Cc1ccc(C(=O)NC2C(C)(C)[C@@H]3CC[C@@]2(C)C3)cc1CCCN1CCOCC1 (some centres not stated) | 2100 nM | 62 nM | 110 nM | 34 | – | – | – | – | – | – | – | –
Cc1cc(NC(=O)C(C)(C(F)(F)F)C(F)(F)F)cc(CN2CCOCC2)c1C | 500 nM | 2.7 nM | 5.5 nM | 190 | 3.1% | 31% | Active | Active | inactive | Non-toxic; also recorded: Not Active | – | –
Cc1c(CN2CCOCC2)cc(NC(=O)C2CCCCC2C)cc1C(F)(F)F (configuration not stated) | 110 nM | 17 nM | 42 nM | 6.5 | 2% | 2% | – | – | – | – | – | –
Cc1ccc(NC(=O)C2CCCCC2C)cc1CN1CCOCC1 (configuration not stated) | 1600 nM | 70 nM | 76 nM | 23 | 2.2% | 38% | – | – | – | – | – | –
Cc1ccc(C(=O)NC2C(C)(C)[C@@H]3CC[C@@]2(C)C3)cc1N1CCOCC1 (some centres not stated) | 9000 nM | 300 nM | – | 30 | – | – | – | – | – | – | – | –
CN1CC[C@]23c4c5ccc(O)c4O[C@H]2[C@@H](O)C=C[C@H]3[C@H]1C5 [MORPHINE] | – | – | – | – | – | – | – | – | – | – | Not Active | –
Cc1ccc(C(=O)NC2C(C)(C)[C@@H]3CC[C@@]2(C)C3)cc1CN1CCOCC1 (some centres not stated) | 1100 nM | 19 nM | 42 nM | 58 | – | – | – | – | – | – | – | –
Cc1cc(NC(=O)C2CCCCC2C)cc(CN2CCOCC2)c1C (configuration not stated) | 540 nM | 8.6 nM | 21 nM | 63 | 1% | 32% | – | – | – | – | – | –
Cc1ccc(C(=O)NC2C(C)(C)[C@@H]3CC[C@@]2(C)C3)cc1C(=O)N1CCOCC1 (some centres not stated) | > 5000 nM | 1200 nM | – | – | 26% | – | – | – | – | – | – | –
Cc1cc(F)c(NC(=O)C2CCCCC2C)cc1CN1CCOCC1 (configuration not stated) | – | 37 nM | 49 nM | – | 15% | 36% | – | – | – | – | – | 31%
CC(C(=O)Nc1ccc2c(c1)C(N1CCOCC1)CCC2)(C(F)(F)F)C(F)(F)F (stereo in doubt; 43) | 3400 nM | 10 nM | 41 nM | – | – | – | – | – | – | – | – | –
CCC(C)(C)C(=O)Nc1cc(CN2CCOCC2)c(C)cc1F | – | 120 nM | 200 nM | – | 20% | 57% | – | – | – | – | – | 10%
CC(C(=O)Nc1ccc2c(c1)C(N1CCOCC1)CCC2)(C(F)(F)F)C(F)(F)F (single isomer, unassigned) | 1300 nM | 2.3 nM | 3.6 nM | – | – | – | – | – | – | – | – | –
Cc1ccc(C(=O)NC2C(C)(C)[C@@H]3CC[C@@]2(C)C3)cc1S(=O)(=O)N1CCOCC1 (some centres not stated) | 130 nM | 3.9 nM | 6.6 nM | 31 | – | – | – | – | – | – | – | –
Cc1ccc(NC(=O)C(C)(C(F)(F)F)C(F)(F)F)cc1CN1CCOCC1 | 6300 nM | 16 nM | 14 nM | 390 | 0.9% | 42% | – | – | – | – | – | –
CCC(C)(C)C(=O)Nc1ccc(C)c(CN2CCOCC2)c1 | – | 120 nM | 110 nM | – | 29% | 56% | – | – | – | – | – | 4%
Cc1ccc(C(=O)NC2C(C)(C)[C@@H]3CC[C@@]2(C)C3)cc1CCN1CCOCC1 (some centres not stated) | 1400 nM | 45 nM | 64 nM | 31 | – | – | – | – | – | – | – | –
CCC(C)(C)C(=O)Nc1cc(CN2CCOCC2)c(C)cc1C | – | 530 nM | 500 nM | – | 42% | 61% | – | – | – | – | – | 18%
Cc1cc(C)c(NC(=O)C2CCCCC2C)cc1CN1CCOCC1 (configuration not stated) | – | 440 nM | 590 nM | – | 67% | 49% | – | – | – | – | – | 14%
Cc1ccc(C(=O)NC2C(C)(C)[C@@H]3CC[C@@]2(C)C3)cc1CCC(=O)N1CCOCC1 (some centres not stated) | 1700 nM | 83 nM | – | 20 | – | – | – | – | – | – | – | –
Cc1ccc(C(=O)NC2C3(C)CCC(C3)C2(C)C)cc1CC(=O)N1CCOCC1 (configuration not stated) | 3900 nM | 700 nM | – | 5.6 | – | – | – | – | – | – | – | –
CC(C(=O)Nc1ccc2c(c1)C(N1CCOCC1)CCC2)(C(F)(F)F)C(F)(F)F (single isomer, unassigned; enantiomer 2) | > 5000 nM | 120 nM | 72 nM | – | – | – | – | – | – | – | – | –
